Experiments:
Format in all cases: functional, Artery
Conditions in all cases: route oral
Rattus norvegicus [1] = assay: Percentage fall in systolic blood pressure after 4 hr at 0.31 mg/kg given perorally
Summary of the method: (§1)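 Male Okamoto-Aoki spontaneously hypertensive rats, trained, in groups of four matched for mean systolic pressure; five treated groups and one vehicle control run concurrently. Oral dosing in water (solution or suspension, 0.1 mL/10 g) on two consecutive mornings. On day 2, rats were restrained at 30.0 ± 1.0 °C and tail-cuff systolic pressure recorded at 1–4 h; percent fall versus control, 1-tail t test, p ≤ 0.05.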

Rattus norvegicus [2] = assay: Percentage fall in systolic blood pressure after 3 hr at 1.25 mg/kg given perorally; summary of the method: as §1
Rattus norvegicus [3] = assay: Percentage fall in systolic blood pressure after 4 hr at 1.25 mg/kg given perorally; summary of the method: as §1
Rattus norvegicus [4] = assay: Percentage fall in systolic blood pressure after 1 hr at 1.25 mg/kg given perorally; summary of the method: as §1
Rattus norvegicus [5] = assay: Percentage fall in systolic blood pressure after 2 hr at 0.31 mg/kg given perorally; summary of the method: as §1
Rattus norvegicus [6] = assay: Percentage fall in systolic blood pressure after 2 hr at 1.25 mg/kg given perorally; summary of the method: as §1
Rattus norvegicus [7] = assay: Percentage fall in systolic blood pressure after 3 hr at 0.31 mg/kg given perorally; summary of the method: as §1
Rattus norvegicus [8] = assay: Percentage fall in systolic blood pressure after 1 hr at 0.31 mg/kg given perorally; summary of the method: as §1

COc1cc2nc(N3CCN(C(=O)c4ccco4)CC3)nc(N)c2cc1OC [PRAZOSIN]
Decrease in SBP (Rattus norvegicus [1]): 26%
Decrease in SBP (Rattus norvegicus [2]): 36%
Decrease in SBP (Rattus norvegicus [3]): 31%
Decrease in SBP (Rattus norvegicus [4]): 26%
Decrease in SBP (Rattus norvegicus [5]): 31%
Decrease in SBP (Rattus norvegicus [6]): 46%
Decrease in SBP (Rattus norvegicus [7]): 21%
Decrease in SBP (Rattus norvegicus [8]): 19%
